From ChEMBL document CHEMBL1131490, “1,4-Cyclohexanecarboxylates: potent and selective inhibitors of phosophodiesterase 4 for the treatment of asthma” (J Med Chem, 1998)

Legend:
[1] = biological target: Phosphodiesterase 4 (Homo sapiens, UniProt P27815+Q08499+Q07343+Q08493); assay: Inhibition activity against human monocyte derived PDE4 catalytic activity (LPDE4); format: protein assay
[2] = test system: Cavia porcellus; assay: Antigen-induced bronchoconstriction in guinea pigs after iv administration 10 min pre-treatment; format: functional; settings: read-out: ID50 (the source's name)
Procedure, shortened: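 Anesthetized guinea pigs, compound given intravenously, with bronchoconstriction provoked by antigen challenge.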

[3] = test system: Cavia porcellus; assay: Antigen-induced bronchoconstriction in guinea pigs after peroral administration 1 hour pre-treatment; format: functional; settings: po, read-out: ID50 (the source's name)
[4] = test system: Mus musculus; assay: Reversal of reserpine-induced hypothermia in the mouse on peroral administration; format: functional; settings: po
[5] = The value for hypothermia against antigen provocation (po); settings: in vivo
[6] = organism: Mus musculus; assay: Reversal of reserpine-induced hypothermia in the mouse; format: functional
[7] = organism: Mus musculus; assay: Inhibition of lipopolysaccharide (LPS)-induced TNF alpha generation in mouse; format: functional; settings: read-out: ID50 (the source's name)
Procedure, shortened: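 Human monocytes adoptively transferred into mice, then LPS challenge. Compound dosed orally; human TNFα generation measured. ID50 taken from the mean response of three to eight animals.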

[8] = organism: Oryctolagus cuniculus; assay: Stimulation of acid secretion from rabbit parietal glands; format: functional
[9] = test system: Canis familiaris; assay: Emetic effect in dogs by intravenous administration; format: functional; settings: Canis lupus familiaris
[10] = organism: Homo sapiens; assay: (§1) Inhibition of lipopolysaccharide (LPS)-induced TNF alpha release by human monocytes; format: functional
[11] = organism: Canis familiaris; assay: Emetic effect in dogs; format: functional; settings: Canis lupus familiaris
[12] = as §1; format: functional
[13] = organism: Mus musculus; assay: Reversal of reserpine-induced hypothermia in mouse by peroral dose; format: functional; settings: po

| SMILES | IC50 [1] [nM] | ED50 [2] [mg/kg] | also measured |
| --- | --- | --- | --- |
| COc1ccc(C2(C(N)=O)CCC(=O)CC2)cc1OC1CCCC1 | 320 | – | – |
| COc1ccc([C@@H]2CC(=O)N(Cc3ccc(N)cc3)C2)cc1OC1CCCC1 | 195 | 10 | – |
| COc1ccc(C2CCC(C(=O)O)CC2)cc1OC1CCCC1 (stereo not given) | 1200 | – | – |
| COc1ccc(C2CCC(=O)CC2)cc1OC1CCCC1 | 120 | – | – |
| COc1ccc(C2CCC(C(=O)O)C2)cc1OC1CCCC1 (stereo not given) | 1200 | 0.5 | ED50 [3]: 3 mg/kg; ED50 [4]: 0.5 mg/kg; selectivity ratio [5]: 0.17 |
| COc1ccc(C2(CO)CCC(=O)CC2)cc1OC1CCCC1 | 2500 | – | – |
| C#CC1(c2ccc(OC)c(OC3CCCC3)c2)CCC(=O)CC1 | 80 | – | – |
| COc1ccc(C2CCC(=O)C2)cc1OC1CCCC1 (stereo not given) | 500 | – | – |
| COc1ccc(C2(C=O)CCC(=O)CC2)cc1OC1CCCC1 | 340 | – | – |
| COc1ccc(C2(C#N)CCC(=O)CC2)cc1OC1CCCC1 | 44 | – | – |
| COc1ccc(C2(C#N)CCC(c3nnn[nH]3)CC2)cc1OC1CCCC1 (stereo not given) | 740 | – | – |
| COc1ccc(C2CC(=O)N(Cc3ccc(N)cc3)C2)cc1OC1CCCC1 (stereo not given) | 52 | 0.5 | – |
| COc1ccc(C2(CF)CCC(=O)CC2)cc1OC1CCCC1 | 1180 | – | – |
| COc1ccc([C@]2(C#N)CC[C@@H](C(=O)O)CC2)cc1OC1CCCC1 (stereo in doubt; 1) [CILOMILAST] | – | 1.8 | ED50 [6]: 2.3 mg/kg; ED50 [7]: 4.9 mg/kg; EC50 [8]: 800 nM; ED50 [9]: 4.6 mg/kg; IC50 [10]: 110 nM |
| COc1ccc([C@@H]2CNC(=O)C2)cc1OC1CCCC1 [(-)-ROLIPRAM] | – | 0.2 | ED50 [11]: 0.04 mg/kg; ED50 [3]: 2 mg/kg; ED50 [4]: 0.2 mg/kg; ED50 [7]: 5.1 mg/kg; EC50 [8]: 4 nM; IC50 [12]: 70 nM |
| COc1ccc([C@H]2CNC(=O)C2)cc1OC1CCCC1 [S-ROLIPRAM] | – | 0.2 | ED50 [3]: 2 mg/kg; ED50 [13]: > 10 mg/kg |
